CHOP UPR activ = activators of apoptotic arm of unfolded protein response (CHOP). AID 449763. 330,000 tested, 0.34% active. activation, % at 10 µM. CHO-CHOP luciferase reporter, UPR activation, luminescence; percent of tunicamycin response over DMSO baseline;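 active = at 10 µM dose, activation of 40% or more, normalized to positive control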;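 also: 100% = tunicamycin at 10 µg/mL and 0% = DMSO alone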
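Test system: CHO CHOP reporter cells. Input: 500 CHO-CHOP cells per well. Medium: F12 with 10% FBS. Technique: luciferase luminescence. Measure: percent activation relative to tunicamycin control. Dosing: 10 µM compound, 0.5% DMSO. Timing: 16-18 h cell attachment, then 6 h compound exposure, 37 °C.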
XBP1 UPR activ = adaptive UPR (XBP1) activation | CHO-XBP1 luciferase reporter, IRE1-XBP1 UPR activation, luminescence; percent of tunicamycin response, DMSO as zero | activation, % at 20 µM | 330,000 tested, 0.33% active;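 active = versus positive control, 20 µM dose yields 30% or more activation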;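 also: 100% = tunicamycin at 10 µg/mL and 0% = DMSO only wells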
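Material: CHO-XBP1 cells stably carrying IRE1-XBP1-driven luciferase reporter | Medium: F12 with 10% serum | Compound dosing: 20 µM single concentration, DMSO 1% | Incubation: Overnight seeding at 37 °C, 6 h compound treatment at 37 °C | Detection: Steady-Glo luminescence read | Read-out basis: % activation of reporter signal versus tunicamycin and DMSO controls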
MC4R ag barr = agonists of human melanocortin 4 receptor (MC4R) beta-arrestin. P32245. U2OS MC4R beta-arrestin complementation, luminescence; percent of melanotan II response, DMSO zero. activation, % at 8.9 µM. 360,000 tested, 0.98% active. AID 540308;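 active = activation above a per-plate cutoff, the mean activation of sample wells on that plate plus 3 SD, cut at about 8% in these data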
Target sequence (P32245 whole entry, looked up): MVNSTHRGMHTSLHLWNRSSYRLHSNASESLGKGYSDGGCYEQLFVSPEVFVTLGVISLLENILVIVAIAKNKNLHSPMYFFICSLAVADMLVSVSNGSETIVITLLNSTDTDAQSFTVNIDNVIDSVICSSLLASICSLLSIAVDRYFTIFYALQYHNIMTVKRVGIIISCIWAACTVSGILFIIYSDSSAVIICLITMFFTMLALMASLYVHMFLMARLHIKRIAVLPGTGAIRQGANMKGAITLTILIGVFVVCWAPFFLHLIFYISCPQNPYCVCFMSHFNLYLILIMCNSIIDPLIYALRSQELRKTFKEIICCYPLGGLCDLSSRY
MC4R antag cAMP = human MC4R antagonism in cAMP assay. P32245. MC4R-expressing cells, MTII-stimulated cAMP, LANCE TR-FRET. inhibition, % at 6.5 µM. 360,000 tested, 0.48% active;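 active = inhibition above its plate's cutoff, the mean of tested wells on that plate plus 3 SD, cut at about 29% in these data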;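 also: 0% = Melanotan II alone and 100% = Melanotan II plus saturating MCL0020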
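System: U2OS-MC4R stable cell line; Technique: Eu-cAMP/anti-cAMP TR-FRET, emission 671 nm; Repeats: single well per compound; Also added: Melanotan II; Dosing: one concentration, 6.5 µM nominal; Schedule: 30-min compound, 1-h challenge, 1-h detection, room temperature.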
A1 inh = inhibitors of the anti-apoptotic protein A1, read as caspase activation; MEF A1-2A-BIM cells, Caspase-Glo 3/7 luminescence, 3 h; percent of clofoctol response, vehicle zero; caspase activation, % (concentration not given with the values); 330,000 tested, 0.066% active; AID 2462;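 active = over half of replicate activation scores above 10%, or exactly half above 10 with the replicate mean above 10; inconclusive = replicate mean below 10 yet half the replicates above 10; inactive = over half of replicates below 10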
CHOP UPR conf = confirmation of apoptotic unfolded protein response (CHOP) activators; shares compounds with CHOP UPR activ; CHO-CHOP cells, CHOP-luciferase reporter luminescence; percent of tunicamycin response, DMSO as zero; activation, % at 10 µM; 1,000 tested, 64% active; in the data active = activation above about 33%;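 also: 0% = DMSO wells and 100% = tunicamycin 10 µg/mL wells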
* marks the source's active call; other numbers are inactive results. An excerpt weighted towards active compounds, which were near 2% of everything screened.

Results for Cc1ccc(S(=O)(=O)n2nc(OC(=O)c3c(-c4ccccc4Cl)noc3C)cc2N)cc1 ?
CHOP UPR activ: 1.9; XBP1 UPR activ: -3.2; MC4R ag barr: -2.0; MC4R antag cAMP: 0.8; A1 inh: -0.9

Results for CCSC1(SCC)N=C(N)C2(C#N)C(c3ccc(F)cc3)C12C#N (centres undefined) ?
CHOP UPR activ: 61.0*; XBP1 UPR activ: 0.2; MC4R ag barr: -3.5; MC4R antag cAMP: 16.8; A1 inh: 0.7; CHOP UPR conf: 124.0*

What do the screens show for `O=C1NC[C@@H](Cc2ccc(O)cc2)N(CCc2cccc3ccccc23)C1=O`?
CHOP UPR activ: -0.1; XBP1 UPR activ: -1.2; MC4R ag barr: 1.1; MC4R antag cAMP: 14.9; A1 inh: 0.8

What do the screens show for `Cn1c(SCC(=O)Nc2ccc(N3CCOCC3)c(Cl)c2)nnc1C(O)c1ccccc1` (centres undefined)?
CHOP UPR activ: 43.3*; XBP1 UPR activ: 0.4; MC4R ag barr: -1.8; MC4R antag cAMP: 3.2; A1 inh: -0.5; CHOP UPR conf: -0.9

What do the screens show for `CCC[C@H]1CN(Cc2cccnc2)C(=O)[C@@H]1CC(=O)Nc1ccc(Br)cc1`?
MC4R ag barr: 1.5; MC4R antag cAMP: 5.9

Results for O=C1C=C(Nc2ccc(F)cc2)c2ccccc2C1=O ?
CHOP UPR activ: 62.0*; XBP1 UPR activ: 2.3; MC4R ag barr: 0.2; MC4R antag cAMP: -11.0; A1 inh: 0.4; CHOP UPR conf: 8.9

Results for C/C(=N\NC(=O)c1cc(-c2cccs2)nc2ccccc12)c1ccccn1 ?
CHOP UPR activ: 247.7*; XBP1 UPR activ: 5.6; MC4R ag barr: -2.2; MC4R antag cAMP: -10.3; A1 inh: -1.2; CHOP UPR conf: 197.9*

What do the screens show for `CC1(C(=O)Nc2cccc(NS(C)(=O)=O)c2)Cc2c(-c3ccc(C(N)=O)cc3)ccnc2O1` (centres undefined)?
MC4R ag barr: -0.9; MC4R antag cAMP: 3.1

Results for CO/N=C/NC(=O)NOCc1ccc(Cl)cc1Cl ?
CHOP UPR activ: -0.4; XBP1 UPR activ: -4.1; MC4R ag barr: -1.3; MC4R antag cAMP: 2.1; A1 inh: 0.0

How did CCN=c1scc(C)n1/N=C/c1ccc(O)c(O)c1O do in these assays?
CHOP UPR activ: 78.7*; XBP1 UPR activ: 7.2; MC4R ag barr: 0.9; MC4R antag cAMP: -9.3; A1 inh: -2.2; CHOP UPR conf: 9.1

What do the screens show for `Oc1ccc(-c2nc(-c3ccc(O)c(O)c3)cs2)cc1`?
CHOP UPR activ: 146.4*; XBP1 UPR activ: 9.2; MC4R ag barr: -1.6; MC4R antag cAMP: -20.6; A1 inh: 0.2; CHOP UPR conf: 96.5*

How did C/C(=N\NC(=O)C(c1ccccc1)c1ccccc1)c1ccccn1 do in these assays?
CHOP UPR activ: 80.4*; XBP1 UPR activ: -1.0; MC4R ag barr: -3.8; MC4R antag cAMP: -1.2; A1 inh: -1.0; CHOP UPR conf: 51.1*

How did Cc1cccc2sc(N(CCCN(C)C)C(=O)c3nc4ccccc4s3)nc12 do in these assays?
CHOP UPR activ: 3.2; XBP1 UPR activ: 1.0; MC4R ag barr: 6.3; MC4R antag cAMP: -9.1; A1 inh: 0.3

How did CC(C)c1nnc(NC(=O)CCS(=O)(=O)c2nc(-c3cccs3)cc(C(F)(F)F)n2)s1 do in these assays?
CHOP UPR activ: 74.1*; XBP1 UPR activ: -5.5; MC4R ag barr: -1.5; MC4R antag cAMP: -7.2; A1 inh: 0.3; CHOP UPR conf: 48.2*

What do the screens show for `O=C(NCCc1ccccc1)c1coc(=O)c(Br)c1`?
CHOP UPR activ: 105.4*; XBP1 UPR activ: -7.9; MC4R ag barr: 0.4; MC4R antag cAMP: -6.5; A1 inh: 1.5; CHOP UPR conf: 72.6*

What do the screens show for `Cc1ccc(F)c(S(=O)(=O)NC(=O)C2(C)CCN2C(=O)Cc2ccccc2)c1` (centres undefined)?
MC4R ag barr: -1.0; MC4R antag cAMP: -3.7

Results for O=C1C(C2=NC(c3ccccn3)C3C(=O)N(c4ccc(OC(F)(F)F)cc4)C(=O)C23)=C(O)c2ccccc21 (centres undefined) ?
CHOP UPR activ: 41.7*; XBP1 UPR activ: 16.9; MC4R ag barr: 1.4; MC4R antag cAMP: 3.4; A1 inh: -0.3; CHOP UPR conf: 8.9

What do the screens show for `O=C(CSCC(=O)Nc1nc(-c2ccc3c(c2)OCO3)cs1)Nc1nccs1`?
CHOP UPR activ: 2.9; XBP1 UPR activ: 3.3; MC4R ag barr: 0.4; MC4R antag cAMP: -1.2; A1 inh: -1.9

What do the screens show for `CCOC(=O)N1CCN(Cc2ccc(O)c3ncccc23)CC1`?
CHOP UPR activ: 62.1*; XBP1 UPR activ: 24.8; A1 inh: -0.7; CHOP UPR conf: 77.7*

Results for O=C(OCCc1ccccc1)c1cc(O)c(O)c(O)c1 ?
CHOP UPR activ: 117.6*; XBP1 UPR activ: 12.2; MC4R ag barr: -0.9; MC4R antag cAMP: 0.9; A1 inh: -2.3; CHOP UPR conf: 11.5

What do the screens show for `O=C(NC(Cc1ccccc1)C(=O)N1CCN(c2ccc(F)cc2)CC1)c1ccccc1` (centres undefined)?
MC4R ag barr: -1.6; MC4R antag cAMP: 8.8

Results for Cc1[nH]c2ccccc2c1CN1CCN(c2ccccn2)CC1 ?
CHOP UPR activ: 50.2*; XBP1 UPR activ: 24.9; MC4R ag barr: -1.9; MC4R antag cAMP: 4.9; A1 inh: 0.3; CHOP UPR conf: 8.1

Results for Cc1ccsc1C(=O)N1CCC1(C)C(=O)NS(=O)(=O)c1ccccc1C(F)(F)F (centres undefined) ?
MC4R ag barr: -1.0; MC4R antag cAMP: -1.8

Results for NC(Cc1ccc(Cl)cc1)c1csc(Nc2ccc(C(F)(F)F)cn2)n1 (centres undefined) ?
MC4R ag barr: 1.6; MC4R antag cAMP: 5.9

How did Cc1ccccc1Cn1c(C)c(C(=O)NCCC#N)sc1=O do in these assays?
MC4R ag barr: -0.4; MC4R antag cAMP: 23.4

What do the screens show for `COc1ccc(C2=CC(=O)N(Nc3ccccc3)C2=O)cc1`?
CHOP UPR activ: 47.9*; XBP1 UPR activ: -4.2; MC4R ag barr: -0.4; MC4R antag cAMP: -18.2; A1 inh: -0.6; CHOP UPR conf: 149.4*

How did CCOc1ccc(-c2cccc(NS(=O)(=O)c3cccc([N+](=O)[O-])c3)c2)nn1 do in these assays?
MC4R ag barr: -0.1; MC4R antag cAMP: 18.8

How did CC(C)(C)c1ccc(NC(=O)c2cc(C3CCCN(C(=O)CCc4ccccc4)C3)on2)cc1 (centres undefined) do in these assays?
MC4R ag barr: -1.0; MC4R antag cAMP: 26.0

What do the screens show for `CCOC(=O)c1c(C)[nH]c(C(=O)C(C)Sc2ccc(Cl)cc2)c1C` (centres undefined)?
CHOP UPR activ: 1.8; XBP1 UPR activ: 0.7; MC4R ag barr: 2.8; MC4R antag cAMP: -0.7; A1 inh: 0.2

Results for CC(C)N1C/C(=C/c2ccsc2)C(=O)/C(=C/c2ccsc2)C1 ?
CHOP UPR activ: 95.1*; XBP1 UPR activ: 0.7; MC4R ag barr: -1.2; MC4R antag cAMP: 25.1; A1 inh: 0.2; CHOP UPR conf: 91.2*

Screening data (PubChem)
